Assays:
Bos taurus = organism: Bos taurus; assay: Kinetic parameter in calf intestine adenosine deaminase.; type: ADME; settings: cattle, in vitro
HEp-2 [1] = assay: Cytotoxicity against H.Ep cells in the presence of 0.1 ug/mL pentostatin.; type: functional, cell-based; settings: Homo sapiens
Method in brief: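 H.Ep.-2 cell culture cytotoxicity screen with pentostatin at 0.1 µg/mL in the medium. Value is the drug concentration that inhibits cell growth to 50% of controls.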

HEp-2 [2] = assay: Cytotoxicity against H.Ep cells; type: functional, cell-based; settings: Homo sapiens
Method in brief: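 H.Ep.-2 human cell culture cytotoxicity screen. Value is the drug concentration that inhibits cell growth to 50% of untreated controls.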

P388 [3] = assay: Percent increase in life span of P388 leukemia cells (10e6) infected(ip) mice at dose of 6(50) mg/kg, ip: qd 1-9 schedule.; type: functional, Mus musculus
P388 [4] = assay: Percent increase in life span of P388 leukemia cells (10e6) infected(ip) mice at dose of 400 (400) mg/kg, ip: day 1 only; type: functional, Mus musculus
P388 [5] = assay: Percent increase in life span of P388 leukemia cells (10e6) infected(ip) mice at dose of 50 (200) mg/kg, ip: qd 1-5 schedule.
P388 [6] = assay: Percent increase in life span of P388 leukemia cells (10e6) infected(ip) mice at dose of 50 (400) mg/kg, ip: qd 1-5 schedule.; type: functional, Mus musculus

| Compound | Vmax (Bos taurus) | IC50 (HEp-2 [2]) | other results |
| --- | --- | --- | --- |
| COc1ncnc2c1ncn2[C@@H]1O[C@H](CO)[C@@H](O)[C@@H]1O | 2 µM/min/mg |  |  |
| Nc1ncnc2c1nnn2[C@@H]1O[C@H](CO)[C@@H](O)[C@H]1O | 1500 µM/min/mg | 0.7 µM | IC50 (HEp-2 [1]): < 0.02 µM |
| Nc1ncnc2c1nnn2[C@@H]1O[C@H](CO)[C@@H](O)[C@@H]1O | 75 µM/min/mg |  |  |
| Nc1nc(N)c2nnn([C@@H]3O[C@H](CO)[C@@H](O)[C@H]3O)c2n1 | 23 µM/min/mg | 0.7 µM | IC50 (HEp-2 [1]): > 20 µM; ILS (P388 [3]): 25% |
| Nc1nc(N)c2ncn([C@@H]3O[C@H](CO)[C@@H](O)[C@H]3O)c2n1 | 119 µM/min/mg |  |  |
| Nc1nc(F)nc2c1ncn2[C@@H]1O[C@H](CO)[C@@H](O)[C@H]1O | 0.78 µM/min/mg |  |  |
| Nc1nc(F)nc2c1nnn2[C@H]1C[C@H](O)[C@@H](CO)O1 |  | 70 µM |  |
| Nc1ncnc2c1nnn2[C@H]1C[C@H](O)[C@@H](CO)O1 | 2000 µM/min/mg | 10 µM | IC50 (HEp-2 [1]): > 25 µM |
| COc1ncnc2c1nnn2[C@@H]1O[C@H](CO)[C@@H](O)[C@H]1O | 27 µM/min/mg |  |  |
| Nc1nc(O)c2nnn(C3O[C@H](CO)[C@@H](O)[C@H]3O)c2n1 (some centres undefined) |  | 2 µM |  |
| CSc1nc(N)c2nnn(C3O[C@H](CO)[C@@H](O)[C@H]3O)c2n1 (some centres undefined) |  | > 130 µM |  |
| CSc1nc(N)c2nn(C3O[C@H](CO)[C@@H](O)[C@H]3O)nc2n1 (some centres undefined) |  | 25 µM |  |
| Nc1nc(N)c2nn(C3O[C@H](CO)[C@@H](O)[C@H]3O)nc2n1 (some centres undefined) |  | > 75 µM | ILS (P388 [4]): 0% |
| CS(=O)(=O)c1nc(N)c2nn(C3O[C@H](CO)[C@@H](O)[C@H]3O)nc2n1 (some centres undefined) |  | 22 µM |  |
| CCOc1nc(N)c2nnn(C3O[C@H](CO)[C@@H](O)[C@H]3O)c2n1 (some centres undefined) |  | > 75 µM |  |
| Nc1nc(F)nc2c1nnn2C1O[C@H](CO)[C@@H](O)[C@H]1O (some centres undefined) | 5 µM/min/mg | 2 µM | IC50 (HEp-2 [1]): 2 µM; ILS (P388 [5]): 21% |
| Nc1nc(F)nc2nn(C3O[C@H](CO)[C@@H](O)[C@H]3O)nc12 (some centres undefined) |  | > 75 µM |  |
| CS(=O)(=O)c1nc(N)c2nnn(C3O[C@H](CO)[C@@H](O)[C@H]3O)c2n1 (some centres undefined) |  | 14 µM | ILS (P388 [6]): 38% |
| Nc1nc(O)nc2nn(C3O[C@H](CO)[C@@H](O)[C@H]3O)nc12 (some centres undefined) |  | > 75 µM |  |
| Nc1nc(O)c2[nH]nnc2n1 [8-AZAGUANINE] |  | 2 µM |  |
| Nc1ncnc2c1ncn2[C@@H]1O[C@H](CO)[C@@H](O)[C@H]1O [ADENOSINE] | 435 µM/min/mg |  |  |
| Nc1ncnc2c1ncn2[C@@H]1O[C@H](CO)[C@@H](O)[C@@H]1O [VIDARABINE] | 94 µM/min/mg |  |  |
